Only some compounds are listed: those with a hit (about 6.4% of all), similar ones and a draw of the others.
EBV gp42 block: inhibitors of Epstein-Barr virus glycoprotein 42; Fluorescence polarization binding assay, mP read-out; AID 1085; inhibition, % (tested at 21.74 µM); 220,000 compounds, 0.42% hits; Q1HVG2; in the data active = inhibition above about 50%
Target sequence (Q1HVG2 whole entry, looked up): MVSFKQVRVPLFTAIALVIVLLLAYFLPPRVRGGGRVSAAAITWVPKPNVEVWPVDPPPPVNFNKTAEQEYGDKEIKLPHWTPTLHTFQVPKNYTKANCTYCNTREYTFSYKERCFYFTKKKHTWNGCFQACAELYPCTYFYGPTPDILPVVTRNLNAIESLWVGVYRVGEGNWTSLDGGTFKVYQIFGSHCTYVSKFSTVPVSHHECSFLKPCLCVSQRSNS
Tb MetRS inh: Trypanosoma brucei MetRS inhibition; purified T. brucei MetRS, ATP depletion, Kinase-Glo luminescence; AID 624268; inhibition, % at 11.9 µM; 360,000 compounds, 0.4% hits;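 active = inhibition above a per-plate cutoff of the control wells' mean inhibition plus 3 SD, cut at about 5.5% in these data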;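 note: 0% = DMSO wells median and 100% = median of wells with control inhibitor compound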
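Material: parasite MetRS enzyme / Replication: singlicate, one well per compound / Signal: luminescence of leftover ATP / Schedule: 2 h aminoacylation at 25 °C after 15 min preincubation / Medium: HEPES-MgCl2-KCl buffer plus DTT, spermine, BSA, pyrophosphatase / Doses: 11.9 µM single point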
CHOP inh: blocks CHOP induction under ER stress; inhibition, % at 10 µM; 220,000 compounds, 3.8% hits; CHO-K1 CHOP-promoter luciferase, tunicamycin-induced, 15-18 h; AID 2732;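 active = compounds that reduced the stress-induced luciferase reporter signal by more than about 70% of percent inhibition, limit read from the data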;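 note: 0% = tunicamycin plus vehicle and 100% = wells without tunicamycin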
GRIN3A LBD mod: modulators (binders) of human NR3A ligand-binding domain. 340,000 compounds, 2.5% hits. Tm shift relative to glycine control, % at 25 µM. NR3A LBD differential scanning fluorimetry, Tm shift; 0% = protein alone, 100% = glycine-bound protein. AID 1259313;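 active = melting temperature shift of at least 10% of the positive control shift, at one fixed dose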
MPTP inh: blocks calcium-induced mitochondrial swelling; 360,000 compounds, 1.4% hits; AID 602449; isolated mouse mitochondria, Ca2+ swelling absorbance, 30 min; inhibition, % at 10 µM;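 active = inhibition of 50% or more, scaled per plate between neutral and stimulator controls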;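 note: 0% = DMSO wells given calcium and 100% = 1 mM EGTA wells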
WT yeast gro inh: growth inhibition of WT yeast, mitochondrial fusion screen; 190,000 compounds, 2.1% hits; inhibition, % at 10 µM; mitochondrial fusion phenotypic screen, WT strain; in the data active = inhibition above about 58%; tested in S. cerevisiae
Active calls of the source: *.

What do the screens show for `C=CCn1c(SCc2csc(-c3ccc(C)cc3)n2)nnc1-c1ccccc1OC`?
EBV gp42 block: -31.3; Tb MetRS inh: -1.3; CHOP inh: 32.0; GRIN3A LBD mod: -1.5; MPTP inh: 3.7; WT yeast gro inh: 81.4*

What do the screens show for `Cc1ccc(S(=O)(=O)NCCC2=CCCCC2)cc1`?
Tb MetRS inh: -0.4; GRIN3A LBD mod: 2.4; MPTP inh: -1.0

What do the screens show for `Cc1ccc(C)c(Oc2ncnc(N)c2[N+](=O)[O-])c1`?
EBV gp42 block: -13.2; Tb MetRS inh: -1.0; CHOP inh: -8.8; GRIN3A LBD mod: 0.5; MPTP inh: 1.0; WT yeast gro inh: -1.4

How did Cc1ccc(CNc2ccc([N+](=O)[O-])cc2C(N)=O)cc1 do in these assays?
Tb MetRS inh: 0.0; GRIN3A LBD mod: -0.8; MPTP inh: -2.2

How did Cc1cccc(NC(=O)COc2ccc3c(c2)CCC3)n1 do in these assays?
Tb MetRS inh: -0.7; GRIN3A LBD mod: -0.3; MPTP inh: 0.1

Results for Cc1ccc(C(=O)NC(=C(Cl)Cl)S(=O)(=O)c2ccc(C)cc2)cc1 ?
EBV gp42 block: -3.5; Tb MetRS inh: -0.7; CHOP inh: 8.9; GRIN3A LBD mod: -2.4; MPTP inh: -2.1; WT yeast gro inh: -2.7

How did COc1ccc2nc(NC(=O)c3ccc(NC(=O)C4CCCO4)cc3)sc2c1 (stereo not given) do in these assays?
Tb MetRS inh: -0.8; GRIN3A LBD mod: 20.1*; MPTP inh: -0.6

What do the screens show for `CCN(Cc1ccccc1)c1ccc(/C=N/N=C(N)N)cc1`?
EBV gp42 block: -5.7; Tb MetRS inh: -1.1; CHOP inh: 77.4*; GRIN3A LBD mod: 5.9; MPTP inh: 4.5; WT yeast gro inh: -24.1

How did N=c1c2c(n(Cc3ccc([N+](=O)[O-])cc3)c3c1CCC3)CCCC2 do in these assays?
EBV gp42 block: 1.0; Tb MetRS inh: 0.0; CHOP inh: 10.9; GRIN3A LBD mod: 0.7; MPTP inh: -3.8; WT yeast gro inh: 66.6*

Results for CN1CCN(c2ccccc2NC(=O)c2ccc(F)cc2)CC1 ?
EBV gp42 block: -1.0; Tb MetRS inh: -0.8; CHOP inh: 2.2; GRIN3A LBD mod: 0.8; MPTP inh: -0.6

What do the screens show for `O=c1c2ccccc2oc2c1ccc1ccccc12`?
Tb MetRS inh: 0.6; GRIN3A LBD mod: 18.1*; MPTP inh: -2.2

How did Cc1ccc(C(=O)CCC(=O)OCC(=O)Nc2c(C)nn(-c3ccccc3)c2C)cc1 do in these assays?
Tb MetRS inh: 0.1; GRIN3A LBD mod: 0.7; MPTP inh: -0.3

Results for Cc1nn(-c2ccccc2)c2sc(C(=O)NC3CCCCC3)cc12 ?
EBV gp42 block: -13.0; Tb MetRS inh: -0.7; CHOP inh: 42.8; GRIN3A LBD mod: 0.8; MPTP inh: 12.7; WT yeast gro inh: 9.0

How did CCOC(=O)Nc1ccc2c(COC(=O)CNS(=O)(=O)c3cccc(Br)c3)cc(=O)oc2c1 do in these assays?
EBV gp42 block: -46.8; Tb MetRS inh: -0.2; CHOP inh: -1.2; GRIN3A LBD mod: 26.1*; MPTP inh: 2.6; WT yeast gro inh: -11.3

What do the screens show for `COc1ccc(-c2csc3ncnc(N4CCN(c5cccc(Cl)c5)CC4)c23)cc1`?
Tb MetRS inh: -0.1; GRIN3A LBD mod: 17.6*; MPTP inh: 0.9

How did OC1CCN(c2cc(-c3ccccc3)nc3cc(-c4ccc(F)cc4)nn23)CC1 do in these assays?
EBV gp42 block: -9.9; Tb MetRS inh: 0.1; CHOP inh: 52.4; GRIN3A LBD mod: -29.9; MPTP inh: 2.0; WT yeast gro inh: -15.6

Results for Cc1c([N+](=O)[O-])cc(C(=O)Nc2ccc(Cc3ccncc3)cc2)cc1[N+](=O)[O-] ?
EBV gp42 block: -10.0; Tb MetRS inh: -0.5; CHOP inh: 77.3*; GRIN3A LBD mod: -4.4; MPTP inh: 48.8; WT yeast gro inh: 37.9

How did Cc1c(C(=O)c2ccc(Br)cc2)c(=O)n(C)c(=O)n1C do in these assays?
EBV gp42 block: -9.1; Tb MetRS inh: -0.3; CHOP inh: 9.7; GRIN3A LBD mod: -1.0; MPTP inh: -1.3; WT yeast gro inh: 23.8

Results for COc1ccc(C(=O)N2CCCC(Nc3ccc(C)c(C)c3)C2)cc1F (stereo not given) ?
Tb MetRS inh: -0.1; GRIN3A LBD mod: 15.9*; MPTP inh: 2.6

What do the screens show for `O=C(c1ccc(C(=O)N2CCCc3ccccc32)s1)N1CCCc2ccccc21`?
EBV gp42 block: -3.0; Tb MetRS inh: 0.0; CHOP inh: 44.5; GRIN3A LBD mod: -1.9; MPTP inh: 14.9; WT yeast gro inh: 96.5*

What do the screens show for `Cc1cccc(Nc2nc(-c3cccs3)cs2)n1`?
EBV gp42 block: -9.9; Tb MetRS inh: -0.7; CHOP inh: 21.1; GRIN3A LBD mod: -5.6; MPTP inh: 1.2; WT yeast gro inh: 72.5*

What do the screens show for `Oc1ccccc1-c1cc(-c2ccco2)[nH]n1`?
EBV gp42 block: -2.4; Tb MetRS inh: -0.5; CHOP inh: 25.3; GRIN3A LBD mod: -1.4; MPTP inh: 10.3; WT yeast gro inh: 21.4

What do the screens show for `CC(C)(C)c1ccc(-c2cc(N)n[nH]2)cc1`?
EBV gp42 block: -15.2; Tb MetRS inh: -1.4; CHOP inh: 90.7*; GRIN3A LBD mod: 7.0; MPTP inh: 0.1; WT yeast gro inh: -6.3

Results for O=C(COC(=O)c1ccc([N+](=O)[O-])s1)Nc1ccc(F)cc1 ?
Tb MetRS inh: -0.1; GRIN3A LBD mod: -0.1; MPTP inh: 0.9

How did CCOc1cc(-c2ccc(N)c(OCC)c2)ccc1N do in these assays?
EBV gp42 block: 145.5*; Tb MetRS inh: -0.3; CHOP inh: -14.4; GRIN3A LBD mod: -5.1; MPTP inh: -0.2; WT yeast gro inh: 12.9

What do the screens show for `CCn1c(SCC(=O)Nc2sc3c(c2C#N)CCC(C(C)(C)C)C3)nnc1-c1ccco1` (stereo not given)?
EBV gp42 block: -16.5; Tb MetRS inh: 0.3; CHOP inh: 77.9*; GRIN3A LBD mod: 1.0; MPTP inh: -1.5; WT yeast gro inh: 17.4

How did Cc1c(NS(=O)(=O)c2ccc(N=NN(C)C)cc2)c(=O)n(-c2ccccc2)n1C do in these assays?
Tb MetRS inh: 0.1; GRIN3A LBD mod: -1.4; MPTP inh: -0.6

Results for Nc1ccc(C(=O)N/N=C/c2cccc(Oc3ccccc3)c2)cc1 ?
Tb MetRS inh: -0.2; GRIN3A LBD mod: 10.3*; MPTP inh: 0.3

How did CCc1nnc(NC(=O)c2sc3nc4c(cc3c2N)CCCCC4)s1 do in these assays?
EBV gp42 block: 4.0; Tb MetRS inh: -0.2; CHOP inh: -31.6; GRIN3A LBD mod: -2.9; MPTP inh: 1.2; WT yeast gro inh: 12.4

What do the screens show for `NC(=O)c1cccc(-c2cc(Nc3ccc(OC(F)(F)F)cc3)ncn2)c1`?
EBV gp42 block: 8.5; Tb MetRS inh: -0.5; CHOP inh: 10.7; GRIN3A LBD mod: 25.1*; MPTP inh: 3.2

Results for Cc1ccc(O)c(NC(=O)CSc2ccc(Cl)cc2)c1 ?
EBV gp42 block: 8.6; Tb MetRS inh: -0.2; CHOP inh: 1.0; GRIN3A LBD mod: -4.9; MPTP inh: 1.3; WT yeast gro inh: 5.3

What do the screens show for `CC(=O)Cc1nsc(Nc2ccc(C)cc2)n1`?
EBV gp42 block: -3.5; Tb MetRS inh: -0.5; CHOP inh: -12.6; GRIN3A LBD mod: -1.2; MPTP inh: -2.1; WT yeast gro inh: -10.2

Compound activity as filed in PubChem.
